39 variants from the RNAGym collection of RNA variant scans (doi:10.1038/nmeth.2970) can be followed below.

To fix the notation:
B1: NELF-E aptamer (parent)
chain: CCCAACGACUGCCGAGCGAGAUUACGCUUGAGCGCCCCACUGAGGAUGCCCACGGGCGAUUGGGGCACGG

The data set covers variants of B1. The data set is described as follows: HiTS-RAP. Conditions: with NELF-E (Drosophila). The method in brief: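 Aptamer DNA templates carrying a T7 promoter and ter site were sequenced on an Illumina GAIIx flowcell, then transcribed in situ by T7 RNA polymerase and halted by GST-Tus (30 minutes, 37°C). Clusters were imaged after 30-minute room-temperature equilibration with NELF-E-mOrange at 0.064 to 1000 nM in HEPES binding buffer, and only the first binding curve was used. Intensities were normalised to sequencing intensity and averaged per sequence. Kd came from weighted Hill fits, keeping fits with variance below 1,000,000.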
The Kd is the constant that tells how readily two partners part at equilibrium. For CCCAACGACUGCCGAGCGAGAUUACGCUGGAGCGCCCCACUGAGGAUGCCCAGGGGCGAUUGGGGCACGG [U29G C53G], the Kd turned out to be 5.71 nM.

Turning to CCCAACGACUGCCGAGCGAGAUUACGCUGGAGCGCCCCACUGAGGAUGCCCAUGGGCGAUUGGGGCACGG [U29G C53U], the Kd was determined as 3.72 nM.

For CCCAACGACUGCCGAGCGAGAUUACGCUGGAGCGCCCCACUGAGGAUGCCCACGGGCGAUUGGGGUACGG [U29G C66U], the equilibrium dissociation constant (Kd) was determined as 4.32 nM.

In the case of CCCAACGACUGCCGAGCGAGAUUACGCUUGGGCGCCCCACUGAGGAUGCCCACGGGCGAUUGGGGCACGG [A31G], the Kd is 6.92 nM.

CCCAACGACUGCCGAGCGAGAUUACGCUUGUGCGCCCCACUGAGGAUGCCCACGGGCGAUUGGGGCACGG [A31U]: the Kd was 5.92 nM.

On to CCCAACGACUGCCGAGCGAGAUUACGCUUGCGCGCCCCACUGAGGAUGCCCACGGGCGAUUGGGGCACGG [A31C], for which the Kd came to 4.61 nM.

Regarding CCCAACGACUGCCGAGCGAGAUUACGCUGGAGCGCCCCACUGAGGAUGCUCACGGGCGAUUGGGGCACGG [U29G C50U], the Kd came to 15.4 nM.

Consider CCCAACGACUGCCGAGCGAGAUUACGCUUGAACGCCCCACGGAGGAUGCCCACGGGCGAUUGGGGCACGG [G32A U41G], for which the Kd came to 5.08 nM.

Consider CCCAACGACUGCCGAGCGAGAUUACGCUUGGGCGCCCCGCUGAGGAUGCCCACGGGCGAUUGGGGCACGG [A31G A39G], for which the Kd was found to be 14.3 nM.

Regarding CCCAACGACUGCCGAGCGAGAUUACGCUGGAGCGCCCCACUGAGGAUACCCACGGGCGAUUGGGGCACGG [U29G G48A], the Kd was 11.3 nM.

Regarding CCCAACGACUGCCGAGCGAGAUUACGCUGGAGCGCCCCACUGAGGAUUCCCACGGGCGAUUGGGGCACGG [U29G G48U], the equilibrium dissociation constant (Kd) came out at 6.22 nM.

Regarding CCCAACGACUGCCGAGCGAGAUUACGCUGGAGCGCCCCACUAAGGAUGCCCACGGGCGAUUGGGGCACGG [U29G G42A], the Kd is 24.6 nM.

As to CCCAACGACUGCCGAGCGAGAUUACGCUGGAGCGCCCCACUUAGGAUGCCCACGGGCGAUUGGGGCACGG [U29G G42U], the dissociation constant (Kd) is 10.4 nM.

In the case of CCCAACGACUGCCGAGCGAGAUUACGCUGGAGCGCCCCACUGAGGAUGCCCACGGGCGAUUUGGGCACGG [U29G G62U], the Kd was found to be 8.12 nM.

For CCCAACGACUGCCGAGCGAGAUUACGCUGGAGCGCCCCACUGAGGAUGCCCACGGGCGAUUAGGGCACGG [U29G G62A], the dissociation constant (Kd) was 18.7 nM.

Regarding CCCAACGACUGCCGAGCGAGAUUACGCUUUGGCGCCCCACUGAGGAUGCCCACGGGCGAUUGGGGCACGG [G30U A31G], the Kd came to 6.4 nM.

Consider CCCAACGACUGCCGAGCGAGAUUACGCUGGAGCGCCCCACUGAGAAUGCCCACGGGCGAUUGGGGCACGG [U29G G45A], for which the dissociation constant (Kd) is 74.1 nM.

For CCCAACGACUGCCGAGCGAGAUUACGCUGGAGCGCCCCACUGAGUAUGCCCACGGGCGAUUGGGGCACGG [U29G G45U], the dissociation constant (Kd) was determined as 5.6 nM.

Take CCCAACGACUGCCGAGCGAGAUUACGCUUGUGCGCCCCACUGAGGAUGCCCAUGGGCGAUUGGGGCACGG [A31U C53U]: the Kd worked out at 3.69 nM.

In the case of CCCAACGACUGCCGAGCGAGAUUACGCUGGAGCGCCCCACAGAGGAUGCCCACGGGCGAUUGGGGCACGG [U29G U41A], the Kd stood at 78.7 nM.

Regarding CCCAACGACUGCCGAGCGAGAUUACGCUGGAGCGCCCCACCGAGGAUGCCCACGGGCGAUUGGGGCACGG [U29G U41C], the dissociation constant (Kd) is 67.5 nM.

Regarding CCCAACGACUGCCGAGCGAGAUUACGCUGGAGCGCCCCACGGAGGAUGCCCACGGGCGAUUGGGGCACGG [U29G U41G], the Kd came to 5.31 nM.

As to CCCAACGACUGCCGAGCGAGAUUACGCUUAAGCGCCCCACGGAGGAUGCCCACGGGCGAUUGGGGCACGG [G30A U41G], the Kd is 5.12 nM.

Regarding CCCAACGACUGCCGAGCGAGAUUACGCUUGGGCGCCCCACUGAGGAUGCCCACGGGCGAUUGGGGCUCGG [A31G A67U], the dissociation constant Kd worked out at 10.7 nM.

Turning to CCCAACGACUGCCGAGCGAGAUUACGCUUGGACGCCCCACUGAGGAUGCCCACGGGCGAUUGGGGCACGG [A31G G32A], the Kd was 5.29 nM.

For CCCAACGACUGCCGAGCGAGAUUACGCUUGGUCGCCCCACUGAGGAUGCCCACGGGCGAUUGGGGCACGG [A31G G32U], the Kd amounted to 4.81 nM.

As to CCCAACGACUGCCGAGCGAGAUUACGCUGGAGCGCCCCACUGAGGAUGCCCACGGGUGAUUGGGGCACGG [U29G C57U], the dissociation constant (Kd) came out at 5.61 nM.

For CCCAACGACUGCCGAGCGAGAUUACGCUGGAACGCCCCACUGAGGAUGCCCACGGGCGAUUGGGGCACGG [U29G G32A], the dissociation constant (Kd) was determined as 5.37 nM.

For CCCAACGACUGCCGAGCGAGAUUACGCUUGGGCGCCCCACUGAGGAUGCCCACGGGCGAUUGGGACACGG [A31G G65A], the Kd was 9.82 nM.

In the case of CCCAACGACUGCCGAGCGAGAUUACGCUGGAGCGCCCCACUGAGGAUGCCCACGGGCGAUUGGCGCACGG [U29G G64C], the Kd is 5.11 nM.

As to CCCAACGACUGCCGAGCGAGAUUACGCUGGAGCGCCCCACUGAGGAUGCCCACGGGCGAUUGGAGCACGG [U29G G64A], the Kd amounted to 7.34 nM.

As for CCCAACGACUGCCGAGCGAGAUUACGCUGGAGCGCCCCACUGAGGAUGCCCACGGGCGAUUGGUGCACGG [U29G G64U], the Kd was 6.21 nM.

In the case of CCCAACGACUGCCGAGCGAGAUUACGCUUAGGCGCCCCACUGAGGAUGCCCACGGGCGAUUGGGGCACGG [G30A A31G], the equilibrium dissociation constant (Kd) was 5.33 nM.

On to CCCAACGACUGCCGAGCGAGAUUACGCUUGGGCGCCCCACUGGGGAUGCCCACGGGCGAUUGGGGCACGG [A31G A43G], for which the equilibrium dissociation constant (Kd) was determined as 11.3 nM.

With CCCAACGACUGCCGAGCGAGAUUACGCUGUAGCGCCCCACUGAGGAUGCCCACGGGCGAUUGGGGCACGG [U29G G30U], the Kd is 5.81 nM.

CCCAACGACUGCCGAGCGAGAUUACGCUGCAGCGCCCCACUGAGGAUGCCCACGGGCGAUUGGGGCACGG [U29G G30C]: the dissociation constant Kd was determined as 5.14 nM.

As to CCCAACGACUGCCGAGCGAGAUUACGCUGAAGCGCCCCACUGAGGAUGCCCACGGGCGAUUGGGGCACGG [U29G G30A], the equilibrium dissociation constant (Kd) worked out at 5.05 nM.

As for CCCAACGACUGCCGAGCGAGAUUACGCUGGAGCUCCCCACUGAGGAUGCCCACGGGCGAUUGGGGCACGG [U29G G34U], the dissociation constant (Kd) is 5.71 nM.

For the variant CCCAACGACUGCCGAGCGAGAUUACGCUGGAGCACCCCACUGAGGAUGCCCACGGGCGAUUGGGGCACGG [U29G G34A], the Kd worked out at 7.56 nM.
